# Source: PubChem BioAssay
# Most compounds without a hit are left out; they make up all but 2.3% or so of the library.
# PLCg1 inh = inhibitors of human phospholipase C gamma1; inhibition, % at 12.2 µM; hit rate 0.84% among 370,000; purified PLC-gamma1, fluorogenic substrate, fluorescence; P19174; AID 720700; in the data active = inhibition above about 9.5%
# ADAM10 inh = inhibitors of human ADAM10; O14672; recombinant ADAM10, EDANS/DABCYL FRET peptide cleavage, 3 h; inhibition, % at 7 µM; hit rate 0.62% among 370,000;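 active = inhibition above a per-campaign cutoff equal to the mean of compounds falling between control-based bounds plus 3 SD, cut at about 20% in these data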;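 also: 0% = DMSO wells while the 100% control is not disclosed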
# Target sequence (O14672 214-748 limits assumed): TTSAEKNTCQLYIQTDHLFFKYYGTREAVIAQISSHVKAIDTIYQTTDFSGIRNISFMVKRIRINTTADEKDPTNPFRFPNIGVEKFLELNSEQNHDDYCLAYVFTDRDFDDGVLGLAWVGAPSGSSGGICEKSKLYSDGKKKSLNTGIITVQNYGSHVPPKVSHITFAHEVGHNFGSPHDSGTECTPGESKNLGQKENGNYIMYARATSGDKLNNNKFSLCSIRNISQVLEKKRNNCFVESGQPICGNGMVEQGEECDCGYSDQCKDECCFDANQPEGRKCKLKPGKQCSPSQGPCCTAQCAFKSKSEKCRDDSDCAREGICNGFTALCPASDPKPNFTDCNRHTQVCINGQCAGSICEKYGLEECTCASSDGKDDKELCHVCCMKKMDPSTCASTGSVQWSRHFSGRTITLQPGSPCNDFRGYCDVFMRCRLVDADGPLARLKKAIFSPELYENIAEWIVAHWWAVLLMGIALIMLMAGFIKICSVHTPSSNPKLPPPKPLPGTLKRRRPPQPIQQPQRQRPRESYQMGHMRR
# ADAM17 inh = ADAM17 inhibition, QFRET primary screen. inhibition, % at 6.95 µM. P78536. hit rate 0.83% among 370,000. recombinant ADAM17, EDANS/DABCYL FRET peptide cleavage;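 active = inhibition above the mean of compounds lying between control limits plus 3 SD, set per campaign, cut at about 8.5% in these data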;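 also: 0% = DMSO-only wells as the low control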
# TbMetRS inhib = blocks T. brucei methionyl-tRNA synthetase activity; purified T. brucei MetRS, ATP depletion, Kinase-Glo luminescence; inhibition, % at 11.9 µM; hit rate 0.4% among 360,000; AID 624268;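 active = inhibition above a per-plate cutoff of the control wells' mean inhibition plus 3 SD, cut at about 5.5% in these data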;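 also: 0% = DMSO wells median and 100% = median of wells with control inhibitor compound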
#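 Test system: purified T. brucei MetRS enzyme. Also added: ATP, methionine and E. coli bulk tRNA substrates. Compound: 11.9 µM single point. Schedule: 15 min enzyme-compound preincubation, 2 h reaction, 10 min detection, 25 °C. Signal: luciferase luminescence of residual ATP, Kinase-Glo. Evaluation: percent inhibition versus plate control medians. Controls: DMSO wells, low control.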
# PLCb3 inh = inhibitors of human phospholipase C beta3 | Q01970 | inhibition, % at 12.2 µM | Purified PLC-beta3, fluorogenic substrate, fluorescence | hit rate 0.18% among 370,000;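 also: 0% = median of compound wells on plate and 100% = full blocker control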
# PLCgamma1 ctr = inhibits human PLC-gamma1 in PLC-beta3 counter-screen. AID 743258. hit rate 3.1% among 3,300. shares compounds with PLCg1 inh. inhibition, % at 12.3 µM. purified PLC-gamma1, fluorogenic substrate, fluorescence; in the data active = inhibition above about 9.5%
# PLCb3 confirm = human PLC-beta3 inhibition, confirmation. shares compounds with PLCg1 inh. hit rate 1% among 3,300. AID 743261. purified PLC-beta3, fluorogenic substrate fluorescence. inhibition, % at 12.3 µM
# The depositor's hits bear a star; i = inactive; nt = not tested or not shown; ! = not confirmed by another sample. Rule as the data show it, unless noted: active = inhibition above about 11%; inactive = the rest.
SMILES,PLCg1 inh,ADAM10 inh,ADAM17 inh,TbMetRS inhib,PLCb3 inh,PLCgamma1 ctr,PLCb3 confirm
O=C(CCCCCNC(=O)N1CCn2c1nc1ccccc12)NCc1ccc(F)cc1,11*,2,3,-1,0,-5,-4
CCC(C)(C)C1CCc2[nH]nc(C(=O)NCCCNC(=O)OC(C)(C)C)c2C1 (stereo unspecified),2,3,-6,0,1,nt,nt
CCc1ccc(Nc2nnc(SCC(=O)Nc3cccc(S(=O)(=O)NC4=NCCCCC4)c3)s2)cc1,9.7*,16,6,0,3,-4,-4
Clc1ccc(OCc2noc(-c3ccsc3)n2)c(Cl)c1,5,7,-2,1,-3,nt,nt
Cn1c(=O)n(Cc2ccc(Cl)cc2)c(=O)c2c1nc1n2CCN1Cc1ccco1,11*,-15,-5,1,-1,-3,-6
Cc1ccc(C)c(N2CCN(S(=O)(=O)c3ccc4[nH]c(=O)c(=O)[nH]c4c3)CC2)c1,17*,-6,0,-1,0,-1,-4
CCOC(=O)[C@@H]1[C@H]2COc3ccccc3[C@H]2N2C(=O)N(c3ccc(Cl)cc3)C(=O)[C@@]12C,nt,nt,nt,0,nt,nt,nt
O=C(O)c1ccc(-c2nc(-c3ccccc3)c(-c3ccccc3)[nH]2)cc1,i,i,i,0,i,nt,nt
COC(=O)[C@H]1C[C@@]2(C)c3ccccc3N(C(=O)OC(C)(C)C)[C@H]2N1C(=O)OC(C)(C)C,0,6,1,nt,3,nt,nt
CCCCCCC(=O)Oc1cccc(C2=CC(=O)CC(C)(C)C2=O)c1,-3,-8,2,0,-1,nt,nt
Cc1ccccc1C(=O)NNC(=O)C(=O)N1CCCCC1,10*,-5,4,-1,3,-6,-3
CC1Cc2ccccc2N1C(=O)CN1CCN(Cc2ccccc2)CC1 (stereo unspecified),9.8*,2,2,-1,1,-4,-1
Cc1cc(-n2c(C)cc(C(=O)CSc3nnnn3-c3ccccc3)c2C)no1,-2,3,1,0,-2,nt,nt
Cc1cccc(NC(=O)C2CCCC2)c1,0,-13,-6,-1,0,nt,nt
COc1ccccc1N(C)S(=O)(=O)c1ccc(C)c(C(=O)Nc2nccs2)c1,-7,5,2,0,-9,nt,nt
COc1ccc(CCNC(=O)c2ccc(OC)c(OC)c2)cc1OC,-1,1,-2,0,-2,nt,nt
Oc1ccc(C[C@H]2CN([C@@H](Cc3ccc(O)cc3)CN3CCC[C@@H]3CN3C(=S)NC[C@@H]3Cc3ccccc3)C(=S)N2CCc2ccccc2)cc1,2,8,3,-1,-1,nt,nt
O=S(=O)(c1ccccc1)N1N=C(c2cccs2)CC1c1ccc(F)cc1 (stereo unspecified),4,0,3,0,12*,-4,-4
CN(CC(=O)Nc1ccccc1Cl)C(=O)CCSc1ccc(F)cc1,2,4,0,0,1,nt,nt
CC1Cc2ccccc2N1C(=O)Cn1cc([N+](=O)[O-])cn1 (stereo unspecified),4,9,2,-1,13*,8,2
Cc1cc(NC(=O)CSc2cn(CC(=O)N(C(C)C)C(C)C)c3ccccc23)no1,12*,5,0,0,-4,-5,-1
Cc1onc(-c2ccccc2Cl)c1C(=O)OCn1nnc2ccccc2c1=O,11*,11,8,0,3,-3,1
Cc1ccc(S(=O)(=O)N2CCN(CC(=O)NC3CCCc4ccccc43)CC2)cc1C (stereo unspecified),11*!,-3,8,0,5,-3,0
N#CCCN(C(=O)COC(=O)CCc1nc2ccccc2c(=O)[nH]1)c1ccc(F)cc1,-2,-7,0,-1,1,nt,nt
O=C(CNC(=O)c1ccccc1)NCC(=O)OCC(=O)c1ccc(F)cc1,2,1,-3,-1,3,nt,nt
SMILES,PLCg1 inh,ADAM10 inh,ADAM17 inh,TbMetRS inhib,PLCb3 inh,PLCgamma1 ctr,PLCb3 confirm
CCCCCCCC(=O)Nc1ccc(S(=O)(=O)Nc2nccs2)cc1,26*,1,2,1,0,-5,-5
Cc1ccc(CNC(=O)CCCC(=O)O)cc1,5,4,5,0,11*,-6,-2
CCC(=O)N1CCC1(C)C(=O)Nc1ncc(C)s1 (stereo unspecified),1,-3,-3,0,2,nt,nt
O=C(/C=C/c1ccc([N+](=O)[O-])cc1)NC1CC2CCC1C2 (stereo unspecified),14*,1,5,0,10,7,5
NC(=O)c1ccc(F)cc1,-1,-3,-5,0,1,nt,nt
COc1ccccc1C/C(N)=N/O,1,11,0,0,11*,2,-75
Cc1ccc(C(NC(=O)c2ccccc2)C(Cl)Cl)cc1 (stereo unspecified),7,10,6,0,11*,-3,-1
O=C(CN1C(=O)CSc2ccc(C(F)(F)F)cc21)Nc1ccccc1,14*,12,-1,1,2,2,3
Cc1nc(C(F)(F)F)ccc1C(=O)N1CCCCCC1(C)C(=O)NCC(C)C (stereo unspecified),16*,14,7,0,7,-3,3
O=C(O)CCC(=O)NNC(=O)c1cccc(Cl)c1,-2,-3,-1,0,-2,nt,nt
O=C(c1ccc([N+](=O)[O-])cc1)N(Cc1ccccc1)Cc1ccccc1,10*,10,8,1,10,0,6
CCCCNC(=O)C1(C)CCCCN1C(=O)c1cc2ccccc2s1 (stereo unspecified),5,-4,1,-1,13*,-1,4
CC1(C(=O)NS(=O)(=O)c2ccccc2Cl)CCN1C(=O)Cc1ccccc1Cl (stereo unspecified),12*,-5,6,0,6,-3,0
COC(=O)CCCCCCCCC(O)CN1CCCCC1 (stereo unspecified),3,4,4,0,12*,-7,-4
Cc1ccc(SCc2nc3ccccc3n2CC(=O)Nc2ccccc2)cc1,6,7,-5,2,4,nt,nt
CN(C)S(=O)(=O)n1cc(/C=C(\NC(=O)c2ccccc2Cl)C(=O)NCCN2CCOCC2)c2ccccc21,12*,6,-3,0,-3,0,3
COc1ccc(-c2nnc(SCc3nc4ccccc4c(=O)[nH]3)o2)cc1,-2,-2,-2,0,-8,nt,nt
O=C(OCC(=O)c1c[nH]c2ccccc12)c1ccc(Br)o1,nt,nt,nt,1,nt,nt,nt
O=C(Nc1c(-c2ccc3c(c2)OCO3)[nH][nH]c1=O)c1cccc(C(F)(F)F)c1,-9,-121,-27,1,-19,nt,nt
